ChEMBL document CHEMBL1153436, “2-Pyridyl P1'-substituted symmetry-based human immunodeficiency virus protease inhibitors (A-792611 and A-790742) with potential for convenient dosing and reduced side effects” (J Med Chem, 2009)

Key:
[1] = test system: Human immunodeficiency virus 1; assay: Antiviral activity against wild-type HIV1 pNL4-3 infected in human MT4 cells after 5 days by MTT assay; type: functional, organism-based; conditions: Human immunodeficiency virus 1, MT4, 120 h
[2] = test system: Human immunodeficiency virus 1; assay: Antiviral activity against wild-type HIV1 pNL4-3 infected in human MT4 cells after 5 days by MTT assay in presence of 50% human serum; type: functional, organism-based; conditions: Human immunodeficiency virus 1, MT4, 120 h
[3] = test system: Human immunodeficiency virus 1; assay: Antiviral activity against HIV1 bearing protease gene with A17 mutation infected in human MT4 cells after 5 days by MTT assay; type: functional, organism-based; conditions: Human immunodeficiency virus 1, MT4, 120 h
Outline: (§1)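 HIV-1 A17 mutant clone carrying protease mutations L10F, V32I, M46I, I47V, Q58E and I84V, generated by in vitro serial passage under LPV/RTV. EC50 was determined in MT-4 cells. Wild-type reference strain was HIV-1 pNL4-3.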

[4] = test system: Human immunodeficiency virus 1; assay: Fold resistance, ratio of EC50 for HIV1 bearing protease gene with A17 mutation to EC50 for wild-type HIV1 pNL4-3; type: functional; outline: as §1

## COC(=O)N[C@H](C(=O)N[C@@H](Cc1ccc(-c2ccccn2)cc1)[C@@H](O)C[C@H](Cc1ccccc1)NC(=O)[C@@H](N1CCN(Cc2ccccc2)C1=O)C(C)(C)C)C(C)(C)C
[1]
  EC50: 1 nM
[2]
  EC50: 10 nM
[3]
  EC50: 4 nM
[4]
  Ratio EC50: 4

## COC(=O)N[C@H](C(=O)N[C@@H](Cc1ccc(-c2ccccn2)cc1)C[C@H](O)[C@H](Cc1ccccc1)NC(=O)[C@@H](N1CCN(Cc2csc(C)n2)C1=O)C(C)(C)C)C(C)(C)C
[1]
  EC50: 10 nM
[2]
  EC50: 94 nM
[4]
  Ratio EC50: 1

## COC(=O)N[C@H](C(=O)N[C@H](Cc1ccc(-c2ccccn2)cc1)C[C@H](O)[C@H](Cc1ccccc1)NC(=O)[C@@H](N1CCN(Cc2ccccc2)C1=O)C(C)(C)C)C(C)(C)C
[1]
  EC50: 11 nM
[2]
  EC50: 43 nM
[3]
  EC50: 37 nM
[4]
  Ratio EC50: 3

## COC(=O)N[C@H](C(=O)N[C@H](Cc1ccc(-c2ccccn2)cc1)C[C@H](O)[C@H](Cc1ccccc1)NC(=O)[C@@H](N1CCN(Cc2cccc(C)n2)C1=O)C(C)(C)C)C(C)(C)C
[1]
  EC50: 5 nM
[2]
  EC50: 27 nM
[3]
  EC50: 21 nM
[4]
  Ratio EC50: 4

## COC(=O)N[C@H](C(=O)N[C@@H](Cc1ccc(-c2ccccn2)cc1)[C@@H](O)C[C@H](Cc1ccccc1)NC(=O)[C@@H](N1CCN(Cc2csc(C(C)C)n2)C1=O)C(C)(C)C)C(C)(C)C
[1]
  EC50: 1 nM
[2]
  EC50: 13 nM
[4]
  Ratio EC50: 1

## COC(=O)N[C@H](C(=O)N[C@@H](Cc1ccc(-c2ccccn2)cc1)C[C@H](O)[C@H](Cc1ccccc1)NC(=O)[C@@H](N1CCN(Cc2cccc(OC)c2)C1=O)C(C)(C)C)C(C)(C)C
[1]
  EC50: 14 nM
[2]
  EC50: 65 nM
[3]
  EC50: 53 nM
[4]
  Ratio EC50: 4

## COC(=O)N[C@H](C(=O)N[C@H](Cc1ccc(-c2ccccn2)cc1)C[C@H](O)[C@H](Cc1ccccc1)NC(=O)[C@@H](N1CCN(Cc2cccc(C(C)(C)C)n2)C1=O)C(C)(C)C)C(C)(C)C
[1]
  EC50: 15 nM
[2]
  EC50: 311 nM
[3]
  EC50: 151 nM
[4]
  Ratio EC50: 10

## COC(=O)N[C@H](C(=O)N[C@@H](Cc1ccc(-c2ccccn2)cc1)[C@@H](O)C[C@H](Cc1ccccc1)NC(=O)[C@@H](N1CCN(Cc2cccc(C)n2)C1=O)C(C)(C)C)C(C)(C)C
[1]
  EC50: 5 nM
[2]
  EC50: 30 nM
[4]
  Ratio EC50: 1

## COC(=O)N[C@H](C(=O)N[C@@H](Cc1ccc(-c2ccccn2)cc1)C[C@H](O)[C@H](Cc1ccccc1)NC(=O)[C@@H](N1CCN(Cc2ccc(N)cc2)C1=O)C(C)(C)C)C(C)(C)C
[1]
  EC50: 10 nM
[2]
  EC50: 63 nM
[3]
  EC50: 30 nM
[4]
  Ratio EC50: 3

## COC(=O)N[C@H](C(=O)N[C@@H](Cc1ccc(-c2ccccn2)cc1)C[C@H](O)[C@H](Cc1ccccc1)NC(=O)[C@@H](N1CCN(Cc2ccccc2F)C1=O)C(C)(C)C)C(C)(C)C
[1]
  EC50: 11 nM
[2]
  EC50: 36 nM
[3]
  EC50: 88 nM

## COC(=O)N[C@H](C(=O)N[C@H](Cc1ccc(-c2ccccn2)cc1)C[C@H](O)[C@H](Cc1ccccc1)NC(=O)[C@@H](N1CCN(Cc2cccc(C(C)C)n2)C1=O)C(C)(C)C)C(C)(C)C
[1]
  EC50: 15 nM
[2]
  EC50: 105 nM
[3]
  EC50: 66 nM
[4]
  Ratio EC50: 4

## COC(=O)N[C@H](C(=O)N[C@@H](Cc1ccc(-c2ccccn2)cc1)C[C@H](O)[C@H](Cc1ccccc1)NC(=O)[C@@H](N1CCN(Cc2cccc(F)c2)C1=O)C(C)(C)C)C(C)(C)C
[1]
  EC50: 4 nM
[2]
  EC50: 28 nM
[3]
  EC50: 38 nM
[4]
  Ratio EC50: 9

## COC(=O)N[C@H](C(=O)N[C@@H](Cc1ccc(-c2ccccn2)cc1)C[C@H](O)[C@H](Cc1ccccc1)NC(=O)[C@@H](N1CCN(Cc2nc3ccccc3n2C)C1=O)C(C)(C)C)C(C)(C)C
[1]
  EC50: 140 nM
[2]
  EC50: 346 nM
[3]
  EC50: 32 nM
[4]
  Ratio EC50: <1

## COC(=O)N[C@H](C(=O)N[C@@H](Cc1ccc(-c2ccccn2)cc1)C[C@H](O)[C@H](Cc1ccccc1)NC(=O)[C@@H](N1CCN(Cc2ccccc2C)C1=O)C(C)(C)C)C(C)(C)C
[1]
  EC50: 10 nM
[2]
  EC50: 30 nM
[3]
  EC50: 72 nM
[4]
  Ratio EC50: 7
